According to ChEMBL document CHEMBL1955761, “Privileged scaffolds or promiscuous binders: a comparative study on rhodanines and related heterocycles in medicinal chemistry” (J Med Chem, 2012):
The source made the active and inactive calls.

What was measured:
Escherichia coli [1] = experiment: Inhibition of Escherichia coli MetAP at 10 uM after 15 mins by fluorescence analysis
Prothrombin (Bos taurus) = Prothrombin (Bos taurus) (UniProt P00735); experiment: Inhibition of bovine plasma thrombin using Boc-Val-Pro-Arg-AMC as substrate at 25 uM preincubated for 15 mins measured after 10 mins by fluorimetric assay
In short: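 Purchased bovine plasma thrombin at 10 nM final, preincubated 15 min with 25 μM inhibitor; reaction started with 50 μM substrate. Buffer 50 mM Tris-HCl pH 7.5, 150 mM NaCl, 0.05% Tween 20. Triplicate, averaged.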

Escherichia coli [2] = experiment: Inhibition of Escherichia coli MurA using PEP as substrate assessed as inorganic phosphate release at 25 uM preincubated for 10 mins measured after 60 mins […]
Dengue virus = experiment: Inhibition of Dengue virus NS2B-NS3 protease using Abz-NleKRRS-3-(NO2)Y as substrate at 50 uM preincubated for 15 mins measured every sec for 15 mins by fluorimetric analysis

Row | Structure (SMILES) | inhibition (Escherichia coli [1]) | inhibition (Prothrombin (Bos taurus)) | inhibition (Escherichia coli [2]) | inhibition (Dengue virus)
1 | COc1ccccc1/C=C1\SC(=O)NC1=O | 10% | 11% | 25% | 17%
2 | O=C1NC(=O)/C(=C/c2sccc2Br)S1 | inactive | 18% | 44% | inactive
3 | O=C1NC(=S)S/C1=C\c1cnc[nH]1 | 18% | 31% | 18% | 53%
4 | O=C1CNC(=O)N1 | inactive | inactive | inactive | inactive
5 | NCCCC[C@@H]1NC(=S)NC1=O | inactive | inactive | inactive | 11%
6 | O=C1NC(=S)S/C1=C1/CCOc2ccccc21 | inactive | 18% | inactive | 44%
7 | O=C1CNC(=S)N1 | inactive | inactive | inactive | inactive
8 | CC(=O)N1C(=S)NC(=O)[C@@H]1CCCCN | inactive | inactive | 12% | inactive
9 | CC(=O)N1C(=S)NC(=O)[C@@H]1Cc1c[nH]c2ccccc12 | inactive | inactive | inactive | inactive
10 | O=C1NC(=O)/C(=C/c2ccc(Cl)s2)S1 | inactive | 29% | 38% | 11%
11 | O=C1NC(=S)SC1Cc1ccccc1 (stereo not drawn) | inactive | inactive | 11% | inactive
12 | O=C1NC(=S)NC1Cc1cccs1 (stereo not drawn) | inactive | inactive | inactive | inactive
13 | Cn1cc(/C=C2\SC(=O)NC2=O)c2ccccc21 | inactive | 25% | inactive | 41%
14 | O=C1NC(=O)[C@H](Cc2c[nH]c3ccccc23)N1 | 19% | inactive | inactive | inactive
15 | CC(=O)N1C(=S)NC(=O)[C@@H]1Cc1ccc(O)cc1 | inactive | inactive | inactive | inactive
16 | O=C1NC(=O)/C(=C/C=C/c2ccco2)S1 | 12% | 24% | 24% | inactive
17 | O=C1NC(=S)S/C1=C\c1c(F)c(F)c(F)c(F)c1F | inactive | 25% | inactive | 27%
18 | O=C1NC(=S)S/C1=C\C=C\c1ccco1 | 14% | 28% | 94% | 26%
19 | C/C(=C1/SC(=S)NC1=O)c1ccc2ccccc2c1 | inactive | 23% | inactive | 42%
20 | O=C1NC(=O)/C(=C/c2ccco2)S1 | inactive | 19% | 41% | 20%
21 | O=C1NC(=S)S/C1=C\C1CCCCC1 | 40% | 29% | 13% | 22%
22 | CC(C)C[C@@H]1NC(=S)NC1=O | inactive | inactive | 20% | inactive
23 | CCC/C=C/C1SC(=S)NC1=O (stereo not drawn) | inactive | 11% | 88% | 23%
24 | O=C1NC(=S)S/C1=C\c1ccccn1 |  | inactive |  | 

Next, values leading:

Row | inhibition (Escherichia coli [1]) | inhibition (Prothrombin (Bos taurus)) | inhibition (Escherichia coli [2]) | inhibition (Dengue virus) | Structure (SMILES)
25 | inactive | 23% | 15% | 46% | O=C1NC(=S)S/C1=C\c1ccc(Cl)cc1Cl
26 | 11% | 15% | 57% | 42% | O=C1NC(=S)N/C1=C\c1cc(Br)cs1
27 | inactive | 11% | 10% | 33% | COc1cccc(/C=C2\SC(=S)NC2=O)c1
28 | inactive | 20% | 69% | inactive | C/C(=C1/SC(=S)NC1=O)c1ccc(F)cc1
29 | 15% | 27% | 32% | 46% | O=C1NC(=S)N/C1=C\c1ccc2ccccc2c1
30 | 11% | inactive | inactive | 18% | O=C1NC(=O)/C(=C/c2cccc(O)c2)S1
31 | inactive | 13% | inactive | 50% | COc1ccc(/C=C2\NC(=S)NC2=O)cc1
32 | 73% | inactive | 63% | 15% | O=C1NC(=S)NC1Cc1ccc(O)c(O)c1 (stereo not drawn)
33 | 86% | 23% | 46% | 36% | O=C1NC(=S)N/C1=C\c1ccc(O)c(O)c1
34 | inactive | 22% | 77% | 55% | O=C1NC(=S)N/C1=C\c1c[nH]c2ccccc12
35 | inactive | inactive | inactive | inactive | O=C1NC(=O)/C(=C/c2sccc2Cl)N1
36 | 14% | 21% | 24% | inactive | C/C(=C1/NC(=S)NC1=O)c1ccccc1
37 | inactive | 16% | inactive | 42% | COc1ccc(/C=C2\SC(=S)NC2=O)cc1
38 | inactive | 34% | 24% | 47% | O=C1NC(=S)S/C1=C\c1ccc(O)cc1
39 | inactive | 26% | inactive | 44% | O=C1NC(=S)S/C1=C\c1c[nH]c2ccccc12
40 | inactive | 28% | inactive | 13% | O=C1NC(=O)/C(=C/c2ccc(Cl)cc2Cl)S1
41 | inactive | 11% | 31% | 44% | O=C1NC(=S)N/C1=C\c1sccc1Br
42 | inactive | 29% | 22% | 42% | O=C1NC(=S)N/C1=C\c1ccc(Cl)s1
43 | inactive | 11% | 10% | 33% | COc1ccccc1/C=C1\SC(=S)NC1=O

Row | inhibition (Escherichia coli [1]) | inhibition (Prothrombin (Bos taurus)) | inhibition (Escherichia coli [2]) | inhibition (Dengue virus) | Structure (SMILES)
44 | 26% | 23% | 72% | 38% | COc1cc(/C=C2\NC(=S)NC2=O)ccc1O
45 | 42% | 20% | 50% | 43% | C/C(=C1/NC(=S)NC1=O)c1cccs1
46 | 65% | 35% | 89% | 50% | O=C1NC(=S)S/C1=C\c1ccc(O)c(O)c1
47 | 27% | 16% | 17% | 18% | CCCCC/C=C1\NC(=S)NC1=O
48 | inactive | 27% | 13% | 54% | O=C1NC(=S)S/C1=C\c1ccc(Cl)s1
49 | 27% | 18% | 48% | 13% | COc1ccc(/C=C/C=C2\NC(=S)NC2=O)cc1
50 | inactive | 23% | 15% | 44% | O=C1NC(=S)N/C1=C\c1cc2ccccc2[nH]1
51 | 14% | 28% | 15% | 56% | O=C1NC(=S)S/C1=C\c1ccc2ccccc2c1
52 | inactive | 19% | inactive | inactive | O=C1NC(=O)/C(=C/c2ccc3ccccc3c2)S1
53 | inactive | 19% | 19% | 46% | O=C1NC(=S)N/C1=C\c1sccc1Cl
54 | inactive | 22% | inactive | 22% | O=C1NC(=O)/C(=C/c2ccc(Br)s2)N1
55 | inactive | 18% | inactive | 44% | O=C1NC(=S)S/C1=C\c1cccs1
56 | inactive | 21% | 18% | 47% | O=C1NC(=S)S/C1=C\c1cc(Br)cs1
57 | inactive | 39% | 11% | 48% | O=C1NC(=S)N/C1=C\c1ccc(O)cc1
58 | inactive | 11% | inactive | 37% | N#Cc1ccc(/C=C2\NC(=S)NC2=O)cc1
59 | 20% | 18% | 16% | 30% | O=C1NC(=S)N/C1=C\C1CCCCC1
60 | 12% | 15% | 58% | 29% | O=C1NC(=S)S/C1=C\c1cccc(O)c1
61 |  | 23% |  |  | Cc1ccc(/C=C2\SC(=S)NC2=O)cc1
